Test results taken from ChEMBL document CHEMBL2057126, “Discovery of new inhibitors of Cdc25B dual specificity phosphatases by structure-based virtual screening” (J Med Chem, 2012).
Activity calls are given as the source filed them. No cut-off for these calls is given here.

What was measured:
[1] = Inhibition of Cdc25; set-up: species or system Homo sapiens
[2] = biological target: T1, M-phase inducer phosphatase 1 (Homo sapiens) (UniProt P30304); assay: Inhibition of recombinant phosphatase activity of Cdc25A catalytic domain expressed in Escherichia coli BL21(DE3) using OMFP as substrate at 100 uM after 15 mins by fluorimetric assay
T1 sequence (whole entry): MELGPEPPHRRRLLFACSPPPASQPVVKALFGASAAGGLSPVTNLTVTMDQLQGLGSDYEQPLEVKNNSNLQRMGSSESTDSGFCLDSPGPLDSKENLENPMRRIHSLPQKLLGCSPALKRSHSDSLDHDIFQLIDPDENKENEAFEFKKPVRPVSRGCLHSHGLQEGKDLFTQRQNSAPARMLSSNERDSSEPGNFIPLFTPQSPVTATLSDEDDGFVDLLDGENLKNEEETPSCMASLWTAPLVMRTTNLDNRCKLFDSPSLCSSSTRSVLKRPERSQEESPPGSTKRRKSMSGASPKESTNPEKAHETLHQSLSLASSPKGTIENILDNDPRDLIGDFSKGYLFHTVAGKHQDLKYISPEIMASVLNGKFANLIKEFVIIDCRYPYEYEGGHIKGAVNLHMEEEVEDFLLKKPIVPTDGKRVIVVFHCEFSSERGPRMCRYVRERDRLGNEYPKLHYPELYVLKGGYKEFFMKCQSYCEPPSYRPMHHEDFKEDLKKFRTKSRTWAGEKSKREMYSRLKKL

[3] = biological target: T2, M-phase inducer phosphatase 2 (Homo sapiens) (UniProt P30305); assay: Inhibition of recombinant phosphatase activity of Cdc25B catalytic domain expressed in Escherichia coli BL21(DE3) using OMFP as substrate at 100 uM after 15 mins by fluorimetric assay
T2 sequence (whole entry): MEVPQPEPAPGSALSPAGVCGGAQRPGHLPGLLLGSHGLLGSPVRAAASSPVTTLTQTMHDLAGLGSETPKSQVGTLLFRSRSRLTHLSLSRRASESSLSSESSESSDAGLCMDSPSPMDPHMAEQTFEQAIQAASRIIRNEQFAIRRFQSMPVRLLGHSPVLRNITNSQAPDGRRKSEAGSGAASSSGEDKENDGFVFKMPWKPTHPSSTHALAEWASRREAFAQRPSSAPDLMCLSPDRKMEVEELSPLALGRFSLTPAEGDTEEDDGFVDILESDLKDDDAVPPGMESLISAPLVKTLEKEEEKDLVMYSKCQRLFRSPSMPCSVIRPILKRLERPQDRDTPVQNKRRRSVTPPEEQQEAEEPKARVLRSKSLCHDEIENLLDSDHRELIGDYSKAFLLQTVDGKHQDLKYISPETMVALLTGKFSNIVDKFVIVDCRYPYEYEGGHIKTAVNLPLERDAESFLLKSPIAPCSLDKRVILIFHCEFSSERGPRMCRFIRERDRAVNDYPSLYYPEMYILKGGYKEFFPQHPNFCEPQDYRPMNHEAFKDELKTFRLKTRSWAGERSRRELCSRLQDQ

[4] = biological target: T3, M-phase inducer phosphatase 3 (Homo sapiens) (UniProt P30307); assay: Inhibition of recombinant phosphatase activity of Cdc25C catalytic domain expressed in Escherichia coli BL21(DE3) using OMFP as substrate at 100 uM after 15 mins by fluorimetric assay
T3 sequence (whole entry): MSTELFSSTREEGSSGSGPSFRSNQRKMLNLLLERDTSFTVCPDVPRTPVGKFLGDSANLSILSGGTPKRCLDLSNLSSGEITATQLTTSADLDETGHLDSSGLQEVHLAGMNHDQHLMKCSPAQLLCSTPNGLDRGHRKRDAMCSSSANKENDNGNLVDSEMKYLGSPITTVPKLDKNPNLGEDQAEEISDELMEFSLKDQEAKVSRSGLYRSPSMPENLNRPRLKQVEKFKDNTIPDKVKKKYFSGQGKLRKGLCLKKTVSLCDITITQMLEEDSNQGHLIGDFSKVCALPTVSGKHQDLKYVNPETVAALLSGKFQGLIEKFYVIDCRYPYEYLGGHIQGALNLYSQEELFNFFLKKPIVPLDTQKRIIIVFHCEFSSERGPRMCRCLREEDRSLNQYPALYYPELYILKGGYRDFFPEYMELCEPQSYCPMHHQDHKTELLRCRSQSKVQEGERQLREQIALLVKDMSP

[5] = biological target: T2, M-phase inducer phosphatase 2 (Homo sapiens); assay: (§1) Inhibition of recombinant phosphatase activity of Cdc25B catalytic domain expressed in Escherichia coli BL21(DE3) using OMFP as substrate by spectrofluorimetric analysis
[6] = biological target: T4, M-phase inducer phosphatase 2 (Homo sapiens, UniProt P30305); assay: as §1
T4 sequence (P30305 whole entry): T2 sequence (whole entry)

[7] = biological target: T5, M-phase inducer phosphatase 1 (Homo sapiens, UniProt P30304); assay: Inhibition of recombinant phosphatase activity of Cdc25A catalytic domain expressed in Escherichia coli BL21(DE3) using OMFP as substrate by spectrofluorimetric analysis
T5 sequence (P30304 whole entry): T1 sequence (whole entry)
Outline: (§2)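 Purified recombinant Cdc25A catalytic domain; phosphatase activity measured as OMFP hydrolysis versus inhibitor concentration to derive IC50, with Ki calculated from kinetic measurements. Results are averages ± SD of three determinations.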

[8] = biological target: T5, M-phase inducer phosphatase 1; assay: Inhibition of recombinant phosphatase activity of Cdc25A catalytic domain expressed in Escherichia coli BL21(DE3) using OMFP as substrate by Lineweaver-Burk plot analysis; outline: as §2
[9] = biological target: T4, M-phase inducer phosphatase 2; assay: Competitive inhibition of recombinant phosphatase activity of Cdc25B catalytic domain expressed in Escherichia coli BL21(DE3) using OMFP as substrate by Lineweaver-Burk plot analysis
MCF7 [10] = assay: Growth inhibition against human MCF7 cells expressing Cdc25A-C assessed as cell viability at 200 uM after 72 hrs by MTS assay; assay type: functional, cell-based
Outline: (§3)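 MCF-7 breast, PC-3 prostate and K562 leukaemia cells treated 72 h with inhibitor or DMSO vehicle control, then cell viability measured. Values are mean ± SD of three experiments; significance by Student's t test, p ≤ 0.05.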

PC-3 = assay: Growth inhibition against human PC3 cells expressing Cdc25A-C assessed as cell viability at 200 uM after 72 hrs by MTS assay; assay type: functional, cell-based; outline: as §3
K562 = assay: Growth inhibition against human K562 cells expressing Cdc25A-C assessed as cell viability at 200 uM after 72 hrs by MTS assay; assay type: functional, cell-based; outline: as §3
MCF7 [11] = assay: Cell cycle arrest in human MCF7 cells assessed as accumulation at G1 phase at 200 uM after 24 hrs by propidium iodide staining-based flow cytometry (reference value: 81.3 +/- 0.01%); assay type: functional
MCF7 [12] = assay: Cell cycle arrest in human MCF7 cells assessed as accumulation at S phase at 200 uM after 24 hrs by propidium iodide staining-based flow cytometry (reference value: 9.35%); assay type: functional
MCF7 [13] = assay: Cell cycle arrest in human MCF7 cells assessed as accumulation at G2/M phase at 200 uM after 24 hrs by propidium iodide staining-based flow cytometry (reference value: 9.4 +/- 0.04%); assay type: functional
MCF7 [14] = assay: Cell cycle arrest in human MCF7 cells assessed as accumulation at G1 phase at 200 uM after 48 hrs by propidium iodide staining-based flow cytometry (reference value: 64.5 +/- 0.02%); assay type: functional
MCF7 [15] = assay: Cell cycle arrest in human MCF7 cells assessed as accumulation at S phase at 200 uM after 48 hrs by propidium iodide staining-based flow cytometry (reference value: 14.5 +/- 0.01%); assay type: functional
MCF7 [16] = assay: Cell cycle arrest in human MCF7 cells assessed as accumulation at G2/M phase at 200 uM after 48 hrs by propidium iodide staining-based flow cytometry (reference value: 21 +/- 0.04%); assay type: functional
[17] = biological target: T2, M-phase inducer phosphatase 2 (Homo sapiens); settings: K562, 200 uM

Compound	IC50 [1]	inhibition [2]	inhibition [3]	inhibition [4]	inhibition [5]	IC50 [6]	IC50 [7]	Ki [8]	Ki [9]	growth inhibition (GI) (MCF7 [10])	growth inhibition (GI) (PC-3)	growth inhibition (GI) (K562)	Activity (MCF7 [11])	Activity (MCF7 [12])	Activity (MCF7 [13])	Activity (MCF7 [14])	Activity (MCF7 [15])	Activity (MCF7 [16])	inhibition [17]
Cc1nc2c(s1)C(=O)C=C(NCCCN(C)CCCNC1=CC(=O)c3nc(-c4cc(F)ccc4F)oc3C1=O)C2=O	20 nM																		
O=C(O)c1ccc(C(=O)c2ccccc2C(=O)O)cc1C(=O)O		80%	80%	63%	Dose-dependent effect	17.5 µM	6 µM	2300 nM	5.3 µM	Active	Active	Active	59.1%	14.1%	26.6%	97%	1.6%	1.4%	Active
